Columns and labels:
Type in all cases: functional
Tobacco mosaic virus [1] = test: Antiviral activity against Tobacco mosaic virus (TMV) assessed as inhibition of viral growth at 500 ug/mL; conditions: read-out: GI
Outline: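 Leaves of 5–6-growth-stage tobacco were rub-inoculated with TMV juice (5.88 × 10−2 μg/mL), then cut into halves along the main vein. One half was immersed in 500 μg/mL compound and the other in double-distilled water, each for 20 min. Halves were cultured at 25 °C for 72 h, with at least 3 replicates. Inhibition % = (control − treated average lesion number)/control × 100.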

Tobacco mosaic virus [2] = test: Antiviral activity against Tobacco mosaic virus (TMV) inoculation on Nicotiana tabacum L. whole leaves assessed as virus inactivation effect at 500 ug/mL measured 3 to 4 days post inoculation
Outline: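 TMV was mixed with an equal volume of compound solution for 30 min. The mixture was inoculated on the left half of N. tabacum L. leaves, and virus mixed with solvent on the right half as control. Local lesions were recorded 3–4 days post-inoculation, in triplicate. Inhibition % was calculated from average lesion numbers versus control.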

Tobacco mosaic virus [3] = test: Antiviral activity against Tobacco mosaic virus (TMV) inoculation on Nicotiana tabacum L. whole leaves assessed as virus infection protective effect at 500 ug/mL measured 3 to 4 days post inoculation
Outline: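 On N. tabacum L. leaves of the same age, compound was smeared on the left half and solvent on the right half as control. After 12 h, leaves were dusted with silicon carbide, brush-inoculated with TMV (6 × 10−3 mg/mL), then washed. Local lesions were counted 3–4 days later, in triplicate. Inhibition % was calculated from average lesion numbers versus control.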

Tobacco mosaic virus [4] = test: Antiviral activity against Tobacco mosaic virus (TMV) inoculation on Nicotiana tabacum L. whole leaves assessed as virus infection curative effect at 500 ug/mL measured 3 to 4 days post inoculation
Outline: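 Whole N. tabacum L. leaves of the same age were inoculated with TMV (6.0 × 10−3 mg/mL), then washed and dried. Compound was then smeared on the left half and solvent on the right half as control. Local lesions were counted 3–4 days post-inoculation, in triplicate. Inhibition % was calculated from average lesion numbers versus control.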

SMILES | inhibition of growth at 500 µg/mL (Tobacco mosaic virus [1]) [%] | Activity (Tobacco mosaic virus [2]) [%] | Activity (Tobacco mosaic virus [3]) [%] | Activity (Tobacco mosaic virus [4]) [%]
O=C1NCNC(=O)N1 | 50 | – | – | –
CCN(CC)C(=O)[C@H]1CCCN1Cc1c(Br)c2ccc(OC)c(Br)c2c2cc(OC)c(OC)cc12 | 22.4 | 10.4 | 20.3 | 13.3
COc1cc2c(Br)c(CN3CCC[C@H]3C(N)=O)c3cc(OC)c(OC)cc3c2cc1OC | 44.3 | 42.1 | 39.5 | 36.6
COc1cc2cc(C(=O)N3CCC[C@H]3CO)c3cc(OC)c(OC)cc3c2cc1OC | 32.8 | 29.5 | 25.6 | 30.2
COc1cc2cc(CN3CCC[C@H]3CBr)c3cc(OC)c(OC)cc3c2cc1OC | 32.1 | 20.3 | 21.1 | 16.3
CCN(CC)C(=O)c1cccn1Cc1c(Br)c2cc(OC)c(OC)cc2c2cc(OC)c(OC)cc12 | 18.2 | 20 | 13.1 | 10.6
CCN(CC)C(=O)[C@@H]1CCCN1Cc1c(Br)c2ccc(OC)c(Br)c2c2cc(OC)c(OC)cc12 | 19.6 | 17.8 | 15.3 | 22.3
COc1ccc(/C=C(/C(=O)N2CCC[C@H]2CO)c2ccc(OC)c(OC)c2)cc1OC | 11.7 | 20.9 | 19.3 | 18.1
CCN(CC)C(=O)[C@H]1CCCCN1Cc1c(Br)c2cc(OC)c(OC)cc2c2cc(OC)c(OC)cc12 | 23.5 | 13.7 | 21.7 | 14.2
NC(=O)c1ncn([C@@H]2O[C@H](CO)[C@@H](O)[C@H]2O)n1 [RIBAVIRIN] | 38.5 | 32.1 | 34.2 | 34.5
COc1cc2cc(C(=O)N3CCC[C@H]3CBr)c3cc(OC)c(OC)cc3c2cc1OC | 21.9 | 27.6 | 36.9 | 26.7
CCN(CC)C(=O)[C@H]1CCCN1Cc1c(Br)c2ccc(OC)cc2c2cc(OC)c(OC)cc12 | 35.6 | 26.9 | 27.1 | 31.6
CC(=O)N1CN(C(C)=O)C(=O)NC1=O | 50 | – | – | –
COc1cc2cc(C(=O)O)c3cc(OC)c(OC)cc3c2cc1OC | 0 | 4.2 | 4.8 | 3.6
COc1cc2cc(C(=O)N3CCCCC3)c3cc(OC)c(OC)cc3c2cc1OC | 32.5 | 24.5 | 30.6 | 28.9
CCN(CC)C(=O)[C@H]1CCCCN1Cc1c(Br)c2cc(OC)c(OC)cc2c2cc(OC)ccc12 | 12.1 | 15.4 | 21.3 | 17.6
COc1ccc(/C=C(/C(=O)O)c2ccc(OC)c(OC)c2)cc1OC | 2.3 | 4.1 | 1.9 | 2.7
CCN(CC)C(=O)[C@@H]1CCCN1Cc1c(Br)c2cc(OC)c(OC)cc2c2cc(OC)ccc12 | 23.5 | 15.7 | 18.9 | 14.2
CCN(CC)C(=O)[C@H]1CCCN1Cc1c(Br)c2cc(OC)c(OC)cc2c2c(Br)c(OC)ccc12 | 42.6 | 30.2 | 39.2 | 35.8
COc1ccc2c(Br)c(CN3CCC[C@H]3C#N)c3cc(OC)c(OC)cc3c2c1 | 20.9 | 27.7 | 24.5 | 18.9
CCN(CC)C(=O)[C@@H]1CCCN1Cc1c(Br)c2ccc(OC)cc2c2cc(OC)c(OC)cc12 | 12.5 | 23.7 | 16.8 | 8.9
COC(=O)[C@@H]1CCCN1C(=O)/C(=C/c1ccc(OC)c(OC)c1)c1ccc(OC)c(OC)c1 | 17.5 | 21.1 | 23.6 | 17.2

SMILES | inhibition of growth at 500 µg/mL (Tobacco mosaic virus [1]) [%] | Activity (Tobacco mosaic virus [2]) [%] | Activity (Tobacco mosaic virus [3]) [%] | Activity (Tobacco mosaic virus [4]) [%]
COc1ccc2c(CN3CCC[C@H]3C(N)=O)c(Br)c3cc(OC)c(OC)cc3c2c1 | 0 | 14.5 | 0 | 5.6
COc1cc2cc(CN3C(=O)CC[C@H]3C(=O)O)c3cc(OC)c(OC)cc3c2cc1OC | 32.4 | 33.7 | 35.3 | 25.6
COc1cc2cc(CN3C(=O)CC[C@H]3C(=O)OC(C)(C)C)c3cc(OC)c(OC)cc3c2cc1OC | 14.2 | 27.1 | 23.5 | 16.8
CCN(CC)C(=O)[C@@H]1CCCN1Cc1c(Br)c2cc(OC)c(OC)cc2c2cc(OC)c(OC)cc12 | 17.2 | 22 | 25.3 | 21.6
COc1cc2cc(C(=O)N3CCC[C@H]3C=O)c3cc(OC)c(OC)cc3c2cc1OC | 22.2 | 15.2 | 21.4 | 20.3
COc1ccc2c(Br)c(CN3CCC[C@H]3C(N)=O)c3cc(OC)c(OC)cc3c2c1 | 35.5 | 12.3 | 32.4 | 30.7
CCN(CC)C(=O)[C@H]1CCCN1Cc1c(Br)c2cc(OC)c(OC)cc2c2cc(OC)ccc12 | 35.7 | 27.6 | 33.1 | 31.4
COc1cc2c(Br)c(CBr)c3cc(OC)c(OC)cc3c2cc1OC | 6.1 | 4.3 | 5.2 | 1.8
CCN(CC)C(=O)[C@@H]1CCCCN1Cc1c(Br)c2cc(OC)c(OC)cc2c2cc(OC)c(OC)cc12 | 19.7 | 21.5 | 28.5 | 26.3
COc1cc2cc(C(=O)N3CCC[C@H]3C(N)=O)c3cc(OC)c(OC)cc3c2cc1OC | 27 | 25.3 | 24.3 | 23.5
COC(=O)[C@@H]1CCCN1Cc1c(Br)c2cc(OC)c(OC)cc2c2cc(OC)c(OC)cc12 | 19.6 | 21.4 | 33.3 | 27.8
COc1cc2cc(CN3CCCCC3)c3cc(OC)c(OC)cc3c2cc1OC | 38.4 | 30 | 35.9 | 35.2
COc1cc2cc(CN3CCC[C@H]3CO)c3cc(OC)c(OC)cc3c2cc1OC | 15.9 | 17.4 | 25.2 | 23.5
COc1cc2c(Br)c(CN3CCC[C@H]3C(=O)O)c3cc(OC)c(OC)cc3c2cc1OC | 20.4 | 17 | 10.2 | 13.5
CCN(CC)C(=O)[C@H]1CCCN1Cc1c(Br)c2cc(OC)c(OC)cc2c2cc(OC)c(OC)cc12 | 33.3 | 21.3 | 27.6 | 30.2
COc1cc2c(Br)c(CN3CCC[C@@H]3C(N)=O)c3cc(OC)c(OC)cc3c2cc1OC | 10.5 | 0 | 15.3 | 12.2
COc1ccc2c(CN3CCC[C@H]3C#N)c(Br)c3cc(OC)c(OC)cc3c2c1 | 22.7 | 12.6 | 15.3 | 20.5
CCN(CC)C(=O)[C@@H]1CCCN1Cc1c(Br)c2cc(OC)c(OC)cc2c2c(Br)c(OC)ccc12 | 32.5 | 20.7 | 26.1 | 23.5
COc1cc2c(Br)c(CN3CCC[C@H]3C(=N)OC(C)(C)C)c3cc(OC)c(OC)cc3c2cc1OC | 39.7 | 36.6 | 42.2 | 40.3
COc1cc2c(Br)c(CN3CCC[C@H]3C#N)c3cc(OC)c(OC)cc3c2cc1OC | 24.7 | 10.3 | 33.3 | 18.2
COc1cc2cc(C(=O)N3CCC[C@H]3C#N)c3cc(OC)c(OC)cc3c2cc1OC | 12.5 | 17.6 | 10.3 | 15.6
CCN(CC)C(=O)[C@@H]1CCCCN1Cc1c(Br)c2cc(OC)c(OC)cc2c2cc(OC)ccc12 | 30.7 | 25.2 | 34.3 | 26.4
